KCC2 mod = KCC2 (human) Cl- transport modulation; Q9H2X9; KCC2 cells, thallium flux FluoZin-2 fluorescence; B-score of Tl+ flux slope (higher = more flux/activation; lower = inhibition) at 10 µM; hit rate 2.2% among 190,000; AID 1456;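 active = thallium flux slope and its plate-corrected score both differing from the plate sample mean at a set confidence after two filtering rounds, in either direction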;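 also: slope of fluorescence scaled to starting intensity during 10 to 20 s after thallium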
Target sequence (Q9H2X9 whole entry, looked up): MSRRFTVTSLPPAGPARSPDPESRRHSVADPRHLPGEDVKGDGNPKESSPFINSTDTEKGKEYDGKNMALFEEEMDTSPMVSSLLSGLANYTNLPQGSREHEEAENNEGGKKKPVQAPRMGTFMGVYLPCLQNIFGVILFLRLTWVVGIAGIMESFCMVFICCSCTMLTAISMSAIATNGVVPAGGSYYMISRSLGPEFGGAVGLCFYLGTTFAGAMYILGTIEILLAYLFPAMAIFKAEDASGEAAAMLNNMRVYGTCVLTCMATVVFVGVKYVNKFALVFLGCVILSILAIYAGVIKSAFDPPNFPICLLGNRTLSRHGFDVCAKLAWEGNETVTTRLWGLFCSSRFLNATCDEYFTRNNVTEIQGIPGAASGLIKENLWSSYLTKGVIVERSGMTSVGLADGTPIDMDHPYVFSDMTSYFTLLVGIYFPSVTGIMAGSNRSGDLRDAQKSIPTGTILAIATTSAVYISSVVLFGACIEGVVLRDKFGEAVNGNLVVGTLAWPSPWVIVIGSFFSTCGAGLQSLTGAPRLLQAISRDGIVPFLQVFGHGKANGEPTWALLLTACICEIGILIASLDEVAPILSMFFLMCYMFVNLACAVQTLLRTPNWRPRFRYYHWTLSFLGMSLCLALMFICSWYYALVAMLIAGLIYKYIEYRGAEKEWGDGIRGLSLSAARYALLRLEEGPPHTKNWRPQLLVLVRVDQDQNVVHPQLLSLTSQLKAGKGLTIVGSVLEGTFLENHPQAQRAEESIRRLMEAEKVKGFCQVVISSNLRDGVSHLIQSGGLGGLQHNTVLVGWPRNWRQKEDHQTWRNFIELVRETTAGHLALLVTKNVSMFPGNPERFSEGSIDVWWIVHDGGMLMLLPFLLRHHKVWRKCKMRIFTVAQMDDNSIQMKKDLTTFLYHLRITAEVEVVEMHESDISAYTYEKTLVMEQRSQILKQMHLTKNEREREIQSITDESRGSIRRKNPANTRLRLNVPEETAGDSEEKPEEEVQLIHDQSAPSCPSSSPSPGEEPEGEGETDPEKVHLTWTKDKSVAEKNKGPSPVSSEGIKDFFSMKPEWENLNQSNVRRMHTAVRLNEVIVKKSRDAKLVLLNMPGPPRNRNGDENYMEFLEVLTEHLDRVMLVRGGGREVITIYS
WT yeast gro inh = growth inhibition of WT yeast, mitochondrial fusion screen; mitochondrial fusion phenotypic screen, WT strain; inhibition, % at 10 µM; hit rate 2.1% among 190,000; AID 1362; in the data active = inhibition above about 58%; tested in S. cerevisiae
Diaph inh CS = inhibits diaphorase or chemically oxidizes, flagging diaphorase assay artifacts; diaphorase resazurin-to-resorufin fluorescence, NADH, 16 min; bacterial (C. kluyveri) enzyme, not human; inhibition, % at 20 µM; hit rate 0.69% among 190,000;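 active = primary screen inhibition at 20 µM above a set limit, cut at about 50% in these data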;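 also: plate controls were DMSO with full reaction for no effect and wells lacking NADH for full effect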
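material = Clostridium kluyveri diaphorase enzyme | amount = 0.14 U/mL diaphorase, enzyme working solution | schedule = incubation 16 min, room temperature | detection = fluorescence of resorufin formed from resazurin, Ex 544/Em 590 nm | benchmarks = positive control minus NADH, DMSO neutral control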
ROMK primary = human ROMK K+ channel modulation, primary screen | Tet-inducible ROMK, thallium flux fluorescence; actives lie on both sides | B-score at 10 µM | hit rate 2% among 130,000;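 active = signal ratio slope over the read window, or its plate-corrected B-score, at least 3 SD from the plate mean, either direction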;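 also: B-score of the F/F0 ratio slope over 7 to 12 s after thallium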
Lmaj promast = inhibitors of Leishmania major promastigote growth. Leishmania major promastigotes, resazurin fluorescence viability. inhibition, % at 10 µM. hit rate 9% among 200,000. AID 1063; in the data active = inhibition above about 50%;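 also: promastigotes grown with compound for 44 hours at 28 °C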
Diaph act CS = activates diaphorase or chemically reduces, flagging diaphorase assay artifacts; hit rate 0.005% among 190,000; AID 1229; activation factor at 20 µM; Diaphorase/resazurin coupled assay, resorufin fluorescence, 16 min; active compounds read high; 1 = vehicle wells, 0 = NADH-free wells;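 active = diaphorase activity raised at least twofold by the compound at 20 µM; inactive = activation factor below 2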
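Material: Purified diaphorase enzyme from Clostridium kluyveri | Buffer or medium: 50 mM HEPES pH 7.4 with 4.542 mM MgCl2, 0.005% Tween 20 | Times: 16 min enzyme reaction, ambient temperature | Signal: Red resorufin fluorescence at 544/590 nm excitation/emission | Measure: Increased resorufin signal from activators or reducing compounds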
* = called active by the depositor. Sampled rows, rich in hits. Any-hit rate of the full collection: about 12%.

Screening CC(C)(C)CC(=O)O/N=C(\N)c1ccncc1 returned KCC2 mod 1.3, WT yeast gro inh 1, Diaph inh CS 6, ROMK primary -0.44, Lmaj promast 0 and Diaph act CS 0.9.
Screening CCOC(=O)C1(Cc2ccccc2Cl)CCN(Cc2csc(C(C)=O)c2)CC1 returned WT yeast gro inh 20, Diaph inh CS 20, ROMK primary -1.3, Lmaj promast 90* and Diaph act CS 0.8.
NS(=O)(=O)c1ccc(CCNc2ncnc3c2c(-c2ccccc2)cn3-c2ccc(F)cc2)cc1 was read as KCC2 mod -0.89, WT yeast gro inh 36, Diaph inh CS 26, Lmaj promast -4 and Diaph act CS 0.7.
For c1ccc(-n2cc(CN3CCCC(CN4CCCC4)C3)c(-c3ccc4c(c3)OCO4)n2)cc1 (configuration not stated) the results were WT yeast gro inh -10, Diaph inh CS 21, ROMK primary -2.9, Lmaj promast 100* and Diaph act CS 0.8.
Cc1ccc(Cl)cc1N1CCN(C(=O)C2(S(=O)(=O)c3ccc(Cl)cc3)CC2)CC1 was read as KCC2 mod 0.33, WT yeast gro inh -7, Diaph inh CS 0, Lmaj promast 97* and Diaph act CS 1.
Screening CCN(CC)CCN1C(=O)c2ccccc2NC1c1ccc(Br)cc1 (configuration not stated) returned KCC2 mod -0.43, WT yeast gro inh -25, Diaph inh CS -1, ROMK primary 0.061, Lmaj promast 97* and Diaph act CS 1.
Screening CN(C)S(=O)(=O)c1ccc(N2CCCC2)c(C(=O)Nc2nc3ccccc3s2)c1 returned KCC2 mod -1.7, WT yeast gro inh 8, Diaph inh CS 21, ROMK primary -0.063, Lmaj promast 2 and Diaph act CS 0.8.
O=C(NCc1ccncc1)C(=O)NCC(c1ccco1)N1CCN(c2ccc(F)cc2)CC1 (configuration not stated) was read as KCC2 mod 0.0022, WT yeast gro inh 18, Diaph inh CS 11, ROMK primary -0.03, Lmaj promast 55* and Diaph act CS 0.9.
`COc1ccc(-n2c(C)cc(/C=C3\SC(=S)NC3=O)c2C)cc1` gave KCC2 mod 1.8, WT yeast gro inh -9, Diaph inh CS 16, Lmaj promast 3 and Diaph act CS 0.8.
For CCNc1nc(Sc2ccc(C)cc2)cc(C(F)(F)F)n1 the results were KCC2 mod 0.59, WT yeast gro inh 85*, Diaph inh CS 17, Lmaj promast -2 and Diaph act CS 0.8.
COC(=O)c1c(C)[nH]c(-c2csc(N)n2)c1C was read as KCC2 mod 0.014, WT yeast gro inh -1, Diaph inh CS 28, ROMK primary -0.21, Lmaj promast 2 and Diaph act CS 0.7.
Cc1ccc(Nc2nc(NCc3ccco3)c3ccccc3n2)cc1 was read as KCC2 mod 0.97, WT yeast gro inh 94*, Diaph inh CS -33, ROMK primary -0.23, Lmaj promast 101* and Diaph act CS 1.3.
For O=C(Nc1ccc(F)cc1)C1CCN(S(=O)(=O)c2cccs2)CC1 the results were KCC2 mod 0.0066, WT yeast gro inh 5, Diaph inh CS 1, ROMK primary 0.55, Lmaj promast 7 and Diaph act CS 1.
Screening O=C(COc1ccc(S(=O)(=O)NC2CCCCC2)cc1Cl)N1CCN(c2ccccc2)CC1 returned WT yeast gro inh 23, Diaph inh CS 24, ROMK primary 0.46, Lmaj promast 98* and Diaph act CS 0.8.
For CCOC(=O)C(NC(=O)c1ccc(F)cc1)(Nc1sc2c(c1C(N)=O)CCC2)C(F)(F)F (configuration not stated) the results were KCC2 mod -1.4, WT yeast gro inh -3, Diaph inh CS 14, ROMK primary 0.68, Lmaj promast 74* and Diaph act CS 0.9.
Screening COc1ccc(C2CC(c3ccccc3)=NN2c2ccc(S(N)(=O)=O)cc2)cc1OC (configuration not stated) returned KCC2 mod 0.35, WT yeast gro inh 5, Diaph inh CS 12, ROMK primary 0.32, Lmaj promast 26 and Diaph act CS 0.9.
`COc1ccccc1/C=C/C(=O)c1c2c(c(C)[nH]c1=O)CCCC2` gave KCC2 mod -1.4, WT yeast gro inh -14, Diaph inh CS 17, ROMK primary -1.1, Lmaj promast 77* and Diaph act CS 0.8.
`CC(C)(C)c1ccccc1NC(=S)NCc1ccccc1` gave KCC2 mod 0.24, WT yeast gro inh 63*, Diaph inh CS 12, Lmaj promast 16 and Diaph act CS 0.9.
For CCN(CC)CC(=O)c1ccc(-c2ccccc2)cc1 the results were KCC2 mod 0.14, WT yeast gro inh -9, Diaph inh CS -5, Lmaj promast 18 and Diaph act CS 1.
For OC(COc1ccc2c(c1)OCO2)CN1CCCC1 (configuration not stated) the results were KCC2 mod 0.16, WT yeast gro inh -9, Diaph inh CS 3, ROMK primary 0.0087, Lmaj promast 2 and Diaph act CS 1.
CC(C)C(=O)NNc1ccccc1 was read as WT yeast gro inh 6, Diaph inh CS 9, ROMK primary -0.54, Lmaj promast 0 and Diaph act CS 0.9.
COc1ccc(Cl)cc1C(=O)Nc1ccc(CN2CCCCC2)cc1 was read as KCC2 mod 1.2, WT yeast gro inh -8, Diaph inh CS -1, ROMK primary -1.7, Lmaj promast 98* and Diaph act CS 1.
For CCC(C(=O)NC(C)CCc1ccccc1)n1nc(C)n2c(cc3occc32)c1=O (configuration not stated) the results were KCC2 mod -5.5*, WT yeast gro inh 4, Diaph inh CS 0, Lmaj promast 15 and Diaph act CS 1.
`CCC(=O)Nc1ccccc1C(=O)N1CCOCC1` gave KCC2 mod -0.11, WT yeast gro inh -28, Diaph inh CS 10, Lmaj promast -9 and Diaph act CS 0.9.
For COc1cc(/C=C2\C(=O)N(c3ccc(NC(C)=O)cc3)N=C2c2ccccc2)ccc1O the results were KCC2 mod -1.9, WT yeast gro inh 10, Diaph inh CS 29, ROMK primary -2.4, Lmaj promast 4 and Diaph act CS 0.7.
`CC(C)n1nc(C(=O)Nc2nnc(SCc3c(Cl)cccc3Cl)s2)c2ccccc2c1=O` gave WT yeast gro inh 5, Diaph inh CS 11, ROMK primary 0.054, Lmaj promast 0 and Diaph act CS 0.9.
Screening COc1ccccc1/C=C/C1=NC(=C\C=C/c2ccccc2)/C(=O)O1 returned KCC2 mod -0.31, WT yeast gro inh 2, Diaph inh CS 5, ROMK primary -0.13, Lmaj promast 69* and Diaph act CS 1.
